Reference: ChEMBL document CHEMBL5346886 (Eur J Med Chem, 2023)
In brackets after ≈: the same amount, converted by molar mass. Activity calls are given as the source filed them. The calls are words filed in the database; no cut-off is given here.

Legend:
[1] = test system: Murine hepatitis virus; test: Antiviral activity against Murine hepatitis virus-A59 infected in mouse L929 cells assessed as reduction in viral copy pre-infected with cell for 1 hrs followed by compound addition and measured after 48 hrs by RT-qPCR analysis; format: functional, organism-based; conditions: Murine coronavirus
In short: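 L929 cells in DMEM with 10% FBS were washed serum-free at 80% confluence and infected with MHV-A59 at MOI 0.01 for 1 h at 37 °C. Compounds were added at 0.1–100 μmol/L, with DMSO as blank control. After 48 h at 37 °C, the viral M gene in supernatant was measured by qRT-PCR. Percent inhibition was derived from copy number and EC50 from curve fitting.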

[2] = test system: Murine hepatitis virus; test: Potency index, ratio of GS-441524 EC50 to test compound EC50 for antiviral activity against Murine hepatitis virus-A59 infected in mouse L929 cells assessed as reduction in viral copy pre-infected with cell for 1 hrs followed by compound addition and measured after 48 hrs by RT-qPCR analysis; format: functional
[3] = Stability in human plasma assessed as half-life; format: ADME, cell-free
[4] = Solubility of the compound; format: physicochemical
[5] = test system: Murine hepatitis virus; test: Antiviral activity against murine hepatitis virus-A59 infected in BALB/c mouse assessed as inhibition of viral replication in lungs at 100 mg/kg, po administered once daily one hour post infection and measured after 3 days by qRT-PCR analysis; format: functional, organism-based; conditions: time 3.0 day
In short: (§1)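 SPF male BALB/c mice aged 3–4 weeks were put under isoflurane and inoculated intranasally with 30 μL MHV-A59 (TCID50 = 10−7.125/100 μL) in PBS. Oral dosing once daily in 15% Cremophor EL/82.5% PBS/2.5% DMSO started at 1 hpi and ran for four days; groups had 12 mice. At 3 dpi, 4 mice per group were killed and lung and liver M-gene copies measured by qRT-PCR.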

[6] = test system: Murine hepatitis virus; test: Antiviral activity against murine hepatitis virus-A59 infected in BALB/c mouse assessed as inhibition of viral replication in liver at 100 mg/kg, po administered once daily one hour post infection and measured after 3 days by qRT-PCR analysis; format: functional, organism-based; conditions: time 3.0 day; in short: as §1
[7] = test system: Murine hepatitis virus; test: Antiviral activity against murine hepatitis virus-A59 infected in BALB/c mouse assessed as inhibition of viral titer in liver at 100 mg/kg, po administered once daily one hour post infection and measured after 3 days by qRT-PCR analysis; format: functional, organism-based; conditions: time 3.0 day; in short: as §1
[8] = Cmax in Sprague-Dawley rat at 5 mg/kg, iv administered as single dose and measured at 0.083 to 24 hrs by LC-MS/MS analysis; format: ADME, organism-based; parameters: dose 5 mg/kg, time 0.083-24 hrs, route iv; conditions: in vivo
[9] = AUC (0 to infinity) in Sprague-Dawley rat at 25 mg/kg, po administered as single dose and measured at 0.25 to 24 hrs by LC-MS/MS analysis; format: ADME, organism-based; parameters: time upper 24 hrs, time lower 0.25 hrs, dose 25 mg/kg, route po; conditions: in vivo
[10] = test system: Murine hepatitis virus; test: Antiviral activity against murine hepatitis virus-A59 infected in BALB/c mouse assessed as alleviation of interstitial pneumonia in lungs at 100 mg/kg, po administered once daily one hour post infection and measured after 3 days by H&E staining based analysis; format: functional, organism-based; conditions: time 3.0 day
In short: (§2)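 In male BALB/c mice (3–4 weeks), MHV-A59 was given intranasally (30 μL, TCID50 = 10−7.125/100 μL). Oral dosing once daily in a Cremophor EL/PBS/DMSO vehicle began at 1 hpi and lasted four days. At 3 dpi, lungs and livers from 4 mice per group were fixed in zinc formalin and paraffin-embedded. Sections of about 4 μm were stained with H&E and examined at 200× and 400×.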

[11] = MRT (0 to infinity) in Sprague-Dawley rat at 5 mg/kg, iv administered as single dose and measured at 0.083 to 24 hrs by LC-MS/MS analysis; format: ADME, organism-based; conditions: in vivo, time 0.083-24 hrs
[12] = AUC (0 to infinity) in Sprague-Dawley rat at 5 mg/kg, iv administered as single dose and measured at 0.083 to 24 hrs by LC-MS/MS analysis; format: ADME, organism-based; parameters: time upper 24 hrs, dose 5 mg/kg, time lower 0.083 hrs, route iv; conditions: in vivo
[13] = test system: Murine hepatitis virus; test: Antiviral activity against murine hepatitis virus-A59 infected in BALB/c mouse assessed as alleviation of thickened alveolar septa in lungs at 100 mg/kg, po administered once daily one hour post infection and measured after 3 days by H&E staining based analysis; format: functional, organism-based; conditions: time 3.0 day; in short: as §2
[14] = Cmax in Sprague-Dawley rat at 25 mg/kg, po administered as single dose and measured at 0.25 to 24 hrs by LC-MS/MS analysis; format: ADME, organism-based; parameters: dose 25 mg/kg, time 0.25-24 hrs, route po; conditions: in vivo
[15] = MRT (0 to infinity) in Sprague-Dawley rat at 25 mg/kg, po administered as single dose and measured at 0.25 to 24 hrs by LC-MS/MS analysis; format: ADME, organism-based; conditions: in vivo, time 0.25-24 hrs
[16] = test system: Murine hepatitis virus; test: Antiviral activity against murine hepatitis virus-A59 infected in BALB/c mouse assessed as alleviation of lymphocytes infiltration in lungs at 100 mg/kg, po administered once daily one hour post infection and measured after 3 days by H&E staining based analysis; format: functional, organism-based; conditions: time 3.0 day; in short: as §2
[17] = test system: Murine hepatitis virus; test: Antiviral activity against murine hepatitis virus-A59 infected in BALB/c mouse assessed as reduction in mortality at 100 mg/kg, po administered once daily one hour post infection and measured after 23 days; format: functional, organism-based; conditions: time 23.0 day
In short: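 After intranasal MHV-A59 inoculation (30 μL, TCID50 = 10−7.125/100 μL), 3–4-week-old male BALB/c mice received oral drug or vehicle once daily from 1 hpi for four days, 12 per group. The remaining mice were monitored daily for body weight, clinical signs and death until 23 dpi; survival curves were plotted.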

[18] = Oral bioavailability in Sprague-Dawley rat at 25 mg/kg administered as single dose and measured at 0.25 to 24 hrs by LC-MS/MS analysis; format: ADME, organism-based; conditions: in vivo, time 0.25-24 hrs
[19] = test system: Murine hepatitis virus; test: Antiviral activity against murine hepatitis virus-A59 infected in BALB/c mouse assessed as alleviation of necrotic debris in lungs at 100 mg/kg, po administered once daily one hour post infection and measured after 3 days by H&E staining based analysis; format: functional, organism-based; conditions: time 3.0 day; in short: as §2
[20] = test system: Murine hepatitis virus; test: Antiviral activity against murine hepatitis virus-A59 infected in BALB/c mouse assessed as reduction in IL6 production in liver at 70 mg/kg, po administered once daily one hour post infection and measured after 3 days by ELISA analysis; format: functional, organism-based; conditions: time 3.0 day
In short: (§3)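 MHV-A59 was inoculated intranasally into male BALB/c mice (30 μL, TCID50 = 10−7.125/100 μL), with oral dosing once daily from 1 hpi for four days. At 3 dpi, 0.1 g lung or liver from 4 mice per group was homogenized in 0.9 mL water at 4 °C and centrifuged. Supernatant IFN-β was read by ELISA; TNF-α, IFN-γ, IL-1β, IL-6 and CXCL10 by multi-analyte kit, with OD 450 nm against standards.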

[21] = test system: Murine hepatitis virus; test: Antiviral activity against murine hepatitis virus-A59 infected in BALB/c mouse assessed as reduction in TNF-alpha production in liver at 70 mg/kg, po administered once daily one hour post infection and measured after 3 days by ELISA analysis; format: functional, organism-based; conditions: time 3.0 day; in short: as §3
[22] = test system: Murine hepatitis virus; test: Antiviral activity against murine hepatitis virus-A59 infected in BALB/c mouse assessed as reduction in IFN-gamma production in liver at 70 mg/kg, po administered once daily one hour post infection and measured after 3 days by ELISA analysis; format: functional, organism-based; conditions: time 3.0 day; in short: as §3
[23] = test system: Murine hepatitis virus; test: Antiviral activity against murine hepatitis virus-A59 infected in BALB/c mouse assessed as reduction in CXCL10 production in liver at 70 mg/kg, po administered once daily one hour post infection and measured after 3 days by ELISA analysis; format: functional, organism-based; conditions: time 3.0 day; in short: as §3
[24] = test system: Murine hepatitis virus; test: Antiviral activity against Murine hepatitis virus-A59 infected in mouse L929 cells assessed as reduction in viral copy pre-infected with cell for 1 hrs followed by compound addition and measured after 48 hrs in the presence of remdesivir by RT-qPCR analysis; format: functional, organism-based
In short: (§4)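 L929 cells in DMEM with 10% FBS were seeded for 24 h to 80% confluence and washed thrice with serum-free medium. Cells were infected with MHV-A59 at MOI 0.01 for 1 h at 37 °C, then compound was added, with DMSO as the blank control. After 48 h at 37 °C, cells and supernatants were taken for qRT-PCR of viral copies. Inhibition was calculated from copy number and fitted for EC50.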

[25] = test system: Murine hepatitis virus; test: Antiviral activity against murine hepatitis virus-A59 infected in BALB/c mouse assessed as inhibition of viral replication in lungs at 70 mg/kg, po administered once daily one hour post infection and measured after 3 days by qRT-PCR analysis; format: functional, organism-based; conditions: time 3.0 day; in short: as §1
[26] = test system: Murine hepatitis virus; test: Antiviral activity against murine hepatitis virus-A59 infected in BALB/c mouse assessed as reduction in IL-1beta production in liver at 70 mg/kg, po administered once daily one hour post infection and measured after 3 days by ELISA analysis; format: functional, organism-based; conditions: time 3.0 day; in short: as §3
[27] = test system: Murine hepatitis virus; test: Antiviral activity against murine hepatitis virus-A59 infected in BALB/c mouse assessed as reduction in IFN-beta production in liver at 70 mg/kg, po administered once daily one hour post infection and measured after 3 days by ELISA analysis; format: functional, organism-based; conditions: time 3.0 day; in short: as §3
[28] = test system: Murine hepatitis virus; test: Antiviral activity against Murine hepatitis virus-A59 infected in mouse L929 cells assessed as reduction in viral copy upto 200 uM pre-infected with cell for 1 hrs followed by compound addition and measured after 48 hrs by RT-qPCR analysis; format: functional, organism-based; in short: as §4
[29] = Tmax in Sprague-Dawley rat at 25 mg/kg, po administered as single dose and measured at 0.25 to 24 hrs by LC-MS/MS analysis; format: ADME, organism-based; conditions: in vivo, time 0.25-24 hrs
[30] = Tmax in Sprague-Dawley rat at 5 mg/kg, iv administered as single dose and measured at 0.083 to 24 hrs by LC-MS/MS analysis; format: ADME, organism-based; conditions: in vivo, time 0.083-24 hrs
[31] = test system: Murine hepatitis virus; test: Antiviral activity against murine hepatitis virus-A59 infected in BALB/c mouse assessed as inhibition of viral replication in liver at 70 mg/kg, po administered once daily one hour post infection and measured after 3 days by qRT-PCR analysis; format: functional, organism-based; conditions: time 3.0 day; in short: as §1

CC(C(=O)OC[C@H]1O[C@@](C#N)(c2ccc3c(N)ncnn23)[C@H](O)[C@@H]1O)c1cccc(Oc2ccccc2)c1 (stereo not given in full)
EC50 [1]: 1.27 µM
Ratio EC50 [2]: 8
t1/2 [3]: 2.8218 h
solubility [4]: 29 µM (≈ 15 µg/mL)

CCC(CC)COC(=O)[C@H](C)N[P@](=O)(OC[C@H]1O[C@@](C#N)(c2ccc3c(N)ncnn23)[C@H](O)[C@@H]1O)Oc1ccccc1
EC50 [1]: 1.82 µM

COc1ccc2c(c1)c(CC(=O)OC[C@H]1O[C@@](C#N)(c3ccc4c(N)ncnn34)[C@H](O)[C@@H]1O)c(C)n2C(=O)c1ccc(Cl)cc1
EC50 [1]: 10.1 µM
t1/2 [3]: 2.8345 h
solubility [4]: 0.1 µM (≈ 0.0631 µg/mL)

COc1ccc2cc([C@H](C)C(=O)OC[C@H]3O[C@@](C#N)(c4ccc5c(N)ncnn45)[C@H](O)[C@@H]3O)ccc2c1
EC50 [1]: 8.65 µM
t1/2 [3]: 3.0328 h
solubility [4]: 155 µM (≈ 78 µg/mL)

N#C[C@@]1(c2ccc3c(N)ncnn23)O[C@H](COC(=O)Cc2ccccc2Nc2c(Cl)cccc2Cl)[C@@H](O)[C@H]1O
EC50 [1]: 6.4 µM
t1/2 [3]: 3.186 h
solubility [4]: 3.7 µM (≈ 2.11 µg/mL)

CC(C(=O)OC[C@H]1O[C@@](C#N)(c2ccc3c(N)ncnn23)[C@H](O)[C@@H]1O)c1cccc(C(=O)c2ccccc2)c1 (stereo not given in full)
EC50 [1]: 4.17 µM
t1/2 [3]: 3.3197 h
solubility [4]: 1070 µM (≈ 566 µg/mL)

N#C[C@@]1(c2ccc3c(N)ncnn23)O[C@H](CO)C(O)C1O (single isomer, unassigned) [GS-441524]
Activity [5]: Active
Activity [6]: Active
Activity [7]: Active
Cmax [8]: 5.67 µM
AUC [9]: 22.6 uM.hr/L
Activity [10]: inactive
EC50 [1]: 10 µM
MRT [11]: 1.28 h
AUC [12]: 7.51 uM.hr/L
Activity [13]: inactive
Cmax [14]: 7.75 µM
MRT [15]: 3.16 h
Activity [16]: inactive
Activity [17]: Active
F [18]: 60.31%
Activity [19]: inactive

CC(C)Cc1ccc(C(C)C(=O)O)cc1 (stereo not given) [IBUPROFEN]
Cmax [8]: 41.8 µM
AUC [9]: 263 uM.hr/L
Activity [20]: inactive
Activity [21]: inactive
AUC [12]: 67.1 uM.hr/L
Cmax [14]: 80.2 µM
Activity [22]: inactive
Activity [23]: inactive
Activity [24]: inactive
F [18]: 78.42%
Activity [25]: inactive
Activity [26]: inactive
Activity [27]: inactive
Activity [28]: inactive
Tmax [29]: 0.67 h
Tmax [30]: 1.8 min
Activity [31]: inactive
